This note sets out measurements from ChEMBL document CHEMBL5131470, “Structure-activity and structure-property relationship studies of spirocyclic chromanes with antimalarial activity” (Bioorg Med Chem, 2022).

For data set [1], the system named is Plasmodium falciparum. Briefly: Antimalarial activity against chloroquine-resistant Plasmodium falciparum Dd2 assessed as inhibition of parasite growth incubated for 72 hrs by SYBR green I-based DNA quantification assay. In kind it is functional, organism-based. As to conditions: Dd2, 72 h.
Data set [2] in a line: Octanol-water distribution coefficient, logD of the compound at pH 3 by HPLC-based analysis. In kind it is physicochemical.
The nature of data set [3]: Selectivity index, ratio of EC50 for cytotoxicity against human HepG2 cells to EC50 for antimalarial activity against chloroquine-resistant Plasmodium falciparum Dd2. It is filed as toxicity, cell-based. As to conditions: read-out: Ratio EC50. Put shortly: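 Human HepG2 hepatoma cells were seeded at 2,500 cells/well and grown 24 h. Serial dilutions of compound (0–40 μM) were then added for another 48 h. […] SI = EC50(HepG2)/EC50(Dd2).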

A short description of data set [4]: Aqueous solubility of the compound at pH 2 by HPLC analysis. It is filed as physicochemical. As to conditions: aqueous solution. The procedure, abridged:
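Aqueous solubility was measured at pH 2.0 with an in-house HPLC assay. Values are reported as bins: ≤10 μM, 10–20 μM, 20–40 μM, 40–80 μM and ≥80 μM.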

A short description of data set [5]: Aqueous solubility of the compound at pH 6.5. To be noted: aqueous solution.
Data set [6] is described as follows: Cytotoxicity against human HepG2 cells assessed as reduction in cell viability incubated for 48 hrs by MTS assay. In kind it is toxicity, cell-based. Put shortly:
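HepG2 human hepatoma cells were seeded at 2,500 cells/well in 384-well plates and incubated 24 h. Serial compound dilutions (0–40 μM range) were added, then cells were incubated a further 48 h.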
A general note: Formazan colour is commonly taken as a measure of viable cells.

Data set [7] can be described thus: Octanol-water distribution coefficient, logD of the compound at pH 7.4 by HPLC-based analysis. In kind it is physicochemical.

Converted amounts (≈) assume the structure as drawn.

What is called EC50 is the concentration at which the effect is half-maximal. In general, logD refers to the decadic logarithm of the distribution of all forms, ionised or not, between an organic phase and buffer at a given pH. Read a low logD as lower lipophilicity. For orientation: solubility means how much of the substance goes into solution per volume. A higher solubility goes with a readily soluble substance. On to `O=C1CC2(CCN(CCC3CCCCC3)CC2)Oc2c1ccc1ccccc21`, for which, in data set [1], the EC50 came out at 710 nM. The pH-dependent lipophilicity (logD) in data set [2] was 2.99; in data set [7], 4.5. The selectivity ratio in data set [3] worked out at 31.2. The solubility in data set [4] is 20 µM (≈ 7.55 µg/mL); in data set [5] it was 10 µM (≈ 3.78 µg/mL). For the same compound, in data set [6], the EC50 at 48 h turned out to be 16000 nM.

As for `O=C(CN1CCC2(CCc3ccc4ccccc4c3O2)CC1)c1ccc(F)c(F)c1`, the EC50 in data set [1] is above 2500 nM. For the same compound, the solubility in data set [4] and in data set [5] was 20 µM (≈ 8.15 µg/mL) throughout. Further, the EC50 at 48 h in data set [6] is above 20000 nM.

Consider `OC1CC2(CCN(CCc3ccc(F)c(F)c3)CC2)Oc2c1ccc1ccccc21` (stereo unspecified), for which the EC50 in data set [1] came to 530 nM. In addition, the logD in data set [2] is 2.62; in data set [7] it was 3.15. In data set [3], the selectivity ratio was above 32.5. Further, the solubility in data set [4] and in data set [5] was at least 80 µM in each case. For the same compound, in data set [6], the half-maximal effective concentration (EC50) at 48 h was above 20000 nM.

Regarding `O=C1CC2(CCNCC2)Oc2c1ccc1ccccc21`, the EC50 in data set [1] turned out to be 2270 nM. In addition, the logD was 1.48 in data set [2] and 1.78 in data set [7]. Also, the selectivity ratio in data set [3] was determined as 3.2. Further, the solubility in data set [4] and in data set [5] was at least 80 µM in each case. The concentration giving a half-maximal response (EC50) at 48 h in data set [6] amounted to 7000 nM.

As to `OC1CC2(CCNCC2)Oc2c1ccc1ccccc21` (stereo unspecified), in data set [1], the EC50 came out at 510 nM. Also, the logD is recorded as 2.04 in data set [2] and 2.46 in data set [7]. Also, the selectivity ratio in data set [3] was above 54.5. The solubility was 40 µM (≈ 10.8 µg/mL) in data set [4] and at most 10 µM in data set [5]. For the same compound, the EC50 at 48 h in data set [6] was above 20000 nM.

Regarding `CCN1CCC2(CCc3ccc4ccccc4c3O2)CC1`, the EC50 in data set [1] was 550 nM. In addition, the logD worked out at 2.17 in data set [2] and 2.88 in data set [7]. For the same compound, the selectivity ratio in data set [3] was above 52.1. Further, the solubility in data set [4] and in data set [5] was at most 10 µM in each case. In addition, the EC50 at 48 h in data set [6] was above 20000 nM.

Turning to `O=C(CN1CCC2(CC1)CC(=O)c1ccc3ccccc3c1O2)c1ccc(F)c(F)c1`, the EC50 in data set [1] was found to be 1300 nM. Further, the pH-dependent lipophilicity (logD) in data set [2] came out at 1.52; in data set [7], 1.82. The selectivity ratio in data set [3] is 2.7. For the same compound, the solubility in data set [4] and in data set [5] was 40 µM (≈ 16.9 µg/mL) throughout. Further, the EC50 at 48 h in data set [6] worked out at 4000 nM.

For `O=C1CC2(CCN(CC(O)c3ccc(F)c(F)c3)CC2)Oc2c1ccc1ccccc21` (stereo unspecified), the EC50 in data set [1] stood at 850 nM. The log distribution coefficient (logD) in data set [2] is 2.79; in data set [7], 4.51. For the same compound, the selectivity ratio in data set [3] was above 6.1. Further, the values for the solubility in data set [4] and in data set [5] were at least 80 µM and at most 10 µM, respectively. Moreover, the EC50 at 48 h in data set [6] was above 20000 nM.

As to `O=C(CN1CCC2(CC1)CC(O)c1ccc3ccccc3c1O2)c1ccc(F)c(F)c1` (stereo unspecified), in data set [1], the EC50 is above 2500 nM. Besides, the results for the logD in data set [2] and in data set [7] were 1.53 and 0.89, respectively. For the same compound, the selectivity ratio in data set [3] is below 6.7. Further, the solubility in data set [4] and in data set [5] was 20 µM (≈ 8.47 µg/mL) throughout. Further, in data set [6], the EC50 at 48 h came out at 33000 nM.

Turning to `CCN1CCC2(CC1)CC(=O)c1ccc3ccccc3c1O2`, in data set [1], the half-maximal effective concentration (EC50) was above 2500 nM. Also, the logD in data set [2] is on record as 1.65; in data set [7] it was 2.19. Moreover, the selectivity ratio in data set [3] is 4.7. Further, the solubility in data set [4] and in data set [5] was at least 80 µM throughout. The EC50 at 48 h in data set [6] amounted to 18000 nM.

As for `c1ccc2c3c(ccc2c1)CCC1(CCNCC1)O3`, the EC50 in data set [1] is above 2500 nM. The logD in data set [2] is 1.97; in data set [7], 2.33. Further, the selectivity ratio in data set [3] worked out at 4. Moreover, the results for the solubility in data set [4] and in data set [5] were 40 µM (≈ 10.1 µg/mL) and 20 µM (≈ 5.07 µg/mL), respectively. Besides, the EC50 at 48 h in data set [6] is above 20000 nM.

On to `CCN1CCC2(CC1)CC(O)c1ccc3ccccc3c1O2` (stereo unspecified), for which the EC50 in data set [1] is above 2500 nM. Moreover, the pH-dependent lipophilicity (logD) came out at 1.51 in data set [2] and 1.88 in data set [7]. For the same compound, the selectivity ratio in data set [3] amounted to 3.2. Besides, the solubility in data set [4] and in data set [5] was 20 µM (≈ 5.95 µg/mL) throughout. For the same compound, the EC50 at 48 h in data set [6] came to 16000 nM.
